# Cav3 T inh: blocks human Cav3.2 T-type calcium channel | O95180 | Cav3.2-expressing cells, Fluo-4 calcium fluorescence FDSS; stronger effect = lower value | B-score at 10 µM | actives 4% (n = 100,000) | AID 449739;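 active = single-dose well whose peak fluorescence ratio is a statistical outlier from its plate by either plate-standardised score or position-corrected B-score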
# Pyk2 oligo antag: antagonists of human Pyk2 oligomerization. Q14289. actives 0.83% (n = 99,000). AID 1347419. Q293 cells, Pyk2 FERM NanoBiT luminescence; stronger effect = lower value. z-score (the deposit names both 25 µM and 10 µM);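 active = Z-score of -3 or lower, scaled per plate to the spread of control and sample wells; inactive = z-score above -3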;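 also: negative z-score means lost luminescence so less FERM oligomerization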
# PostGolgi yeast: growth inhibition of a yeast mutant, post-Golgi transport screen; inhibition, % at 10 µM; actives 0.9% (n = 98,000); post-Golgi transport phenotypic cell assay;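 also: yeast cells grown in 1536-well plates; yeast grown about 18 h at 30C before absorbance read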
# tolC growth inh: E. coli tolC mutant growth inhibition; E. coli BW25113 tolC mutant growth, OD615; growth inhibition, % at 10 µM (by protocol); actives 2.2% (n = 65,000);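 active = growth inhibition at or above a cutoff equal to the mean over every tested compound plus 3 SD, cut at about 60% in these data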;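 also: growth measured after 20 h incubation at 37 °C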
#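 Signal: optical density read at 615 nm; Assay system: E. coli ΔtolC::kan strain BW25113; Times: 20 h incubation with compound, 37 °C; Dosing: 10 µM final, single dose.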
# PostGolgi ctrl: yeast control strain growth, post-Golgi counter-screen; efflux-deficient yeast background strain, growth absorbance A615, 16 h; inhibition, % at 10 µM; actives 5% (n = 98,000); AID 738
# E coli WT exp: blocks growth of wild type E. coli BW25113 | AID 710 | OD600 absorbance | actives 0.15% (n = 98,000) | growth inhibition, % at 100 µM;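 active = growth inhibition above about 50% at one test dose, limit read from the data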;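 also: growth measured after 20 h incubation at 37 °C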
# Starred values were filed as active, the others as inactive; . = no result given. Shown are actives, neighbours in structure and some others; about 8.7% of the full set was active somewhere. Rule as the data show it, unless noted: active = inhibition above about 30%; inactive = the rest.
SMILES,Cav3 T inh,Pyk2 oligo antag,PostGolgi yeast,tolC growth inh,PostGolgi ctrl,E coli WT exp
CC(C)(Oc1ccc(Cl)cc1)C(=O)N1CCN(c2ccccn2)CC1,-4.5*,-0.13,1,47,50*,-1
N#C/C(=C1/CCCCCN1)c1nc2ccccc2s1,.,-1,-4,7,3,-8
CCCOc1ccc(C(=O)NCc2cccnc2)cc1,-0.28,1,6,-6,32*,-1
c1ccc(Nc2nc(N3CCCCC3)nc(N3CCCCC3)n2)cc1,-3.8,-0.27,-4,.,53*,-19
N#CC1=C(SCC(=O)NC2CC2)NC(=O)C(C#N)C12CCCCC2 (stereo not drawn),-0.038,-0.19,2,7,4,1
COC(=O)c1ccccc1NC(=O)CN1C(=O)c2ccccc2S1(=O)=O,-1.8,-0.67,0,-12,0,-2
CCN(CC)C(=O)C1CC(c2ccc(OC)cc2)=NO1 (stereo not drawn),-4.3*,0.53,16,-10,13,-6
CC(C)CCNC(=O)C12CN(Cc3ccccc3)CC1C(c1cccc([N+](=O)[O-])c1)=NO2 (stereo not drawn),-4.7*,.,15,.,6,-3
Cc1cc(C)n(-c2nc(NCC(C)O)c3c4c(sc3n2)CCCC4)n1 (stereo not drawn),0.37,-1.6,5,94*,20,-3
O=C(NC1CCCCCC1)c1cccc(N2CCCC2=O)c1,0.34,3.1,-1,-15,13,4
COc1ccc(Cn2c(CCCO)nc3ccccc32)cc1OC,0.95,0.97,20,4,6,0
CCOC(=O)c1c(-c2ccc(OC)cc2)csc1NC(=O)CSc1ccccc1,-4.8*,0.12,-8,.,1,-16
CN1/C(=N\O)c2cccc3cccc1c23,-4.4*,-0.48,-12,8,7,5
O=C(CSc1n[nH]c(=O)n1C1CC1)Nc1cc(Cl)ccc1Oc1ccccc1,-6*,-1.7,-5,25,8,-4
COc1ccc(CN2C(=O)c3ccccc3C(/C=N\OCc3ccc(F)cc3)C2=O)cc1 (stereo not drawn),-3.7*,-0.86,-1,.,7,6
O=C(NCc1ccco1)c1sc(=S)n2c1[nH]c(=O)c1ccccc12,-2.7,0.82,-7,100*,32*,11
O=C1CC(c2ccccc2)NC(=O)N1 (stereo not drawn),0.11,-0.18,-3,0,2,3
CCc1cccc(NC2c3ccccc3C(=O)N2c2cccnc2)c1 (stereo not drawn),-0.3,.,-1,15,-1,-2
CC(=O)Nc1c(C(=O)NCc2ccccc2)nnn1Cc1ccccc1,-0.6,-0.18,6,-10,2,10
COc1ccc(OCCN2CCN(C3CC(=O)N(CCC(C)C)C3=O)CC2)cc1 (stereo not drawn),0.1,0.88,3,4,14,-1
COc1ccccc1Oc1nc(-c2ccccc2)cc(C)c1S(C)(=O)=O,-2.1,-3.5*,-1,.,21,-11
Cc1cc(Br)cc2c(C(=O)Nc3c(C)n(C)n(-c4ccccc4)c3=O)cc(-c3cccs3)nc12,-3.9,-1.6,2,.,39*,-9
O=C(Nc1ccccc1)N1CCN(c2ccc(F)cc2)CC1,0.73,-0.03,.,.,.,.
CC(C)C(c1nnnn1C1CCCCC1)N1CCN(c2ncccn2)CC1 (stereo not drawn),0.91,0.55,51*,0,83*,8
O=C(c1ccco1)n1nc(NCc2ccccc2)nc1NCc1ccccc1,0.33,-2,2,-1,79*,-3
SMILES,Cav3 T inh,Pyk2 oligo antag,PostGolgi yeast,tolC growth inh,PostGolgi ctrl,E coli WT exp
Cc1ccc(NC(=O)CN2CCCN(S(=O)(=O)c3ccc(Br)s3)CC2)cc1,-4,-0.66,16,.,33*,-8
NS(=O)(=O)c1ccc(NCc2cc(Cl)ccc2OCc2ccccc2F)cc1,0.91,-1.4,2,.,39*,-3
Cc1cc(=O)[nH]c(SCC(=O)c2ccc(C(C)C)cc2)n1,1.9,1.1,7,38,22,2
COc1cc(CSc2nnnn2-c2ccc(C)cc2)cc(OC)c1OC,-1.4,-1.9,-7,42,3,-10
CC(Oc1ccc(-c2nccc(-c3ccccn3)n2)cc1)C(=O)NN (stereo not drawn),.,1,-7,.,-4,6
Fc1ccc(-n2nnc(-c3ncc[nH]3)n2)cc1,-0.046,.,.,.,.,.
CCOC(=O)CSc1nc(Nc2ccc3c(c2)OCO3)c2ccccc2n1,-1.3,-3*,-2,.,29,-7
CCCN(N=Nc1cccc([N+](=O)[O-])c1)c1cccc([N+](=O)[O-])c1,-4.2*,-0.59,-10,.,10,-19
O=C(Nc1ccc(N2CCN(C(=O)c3ccccc3)CC2)c(Cl)c1)c1ccco1,-0.0088,-1,14,17,11,-9
CCC(=O)N1CCC2(CC1)Oc1ccc(F)cc1C(=O)C21CC(c2cccnc2)=NO1 (stereo not drawn),0.51,.,.,.,.,.
Cc1ccc(Cl)cc1N(Cc1ccc(C(=O)NCc2cccnc2)cc1)S(=O)(=O)c1ccccc1,.,0.47,-4,.,22,-9
Cc1ccc(Cn2c(SCC(C)C)nc3c2c(=O)n(C)c(=O)n3C)cc1,-1.6,0.2,35*,92*,30,-11
Cc1sc(NC(=O)c2ccco2)nc1-c1ccccc1,-0.14,-1.7,4,.,21,8
COCCN1C(=O)N[C@@H](c2ccccc2)C(C(C)=O)=C1C,0.84,.,.,.,.,.
Clc1cccc(Cl)c1COn1nnc2ccccc21,-2.9,-0.73,-1,.,1,0
COc1ccc(N(C2CSC2)S(=O)(=O)c2ccccc2)cc1,-1.1,-1.3,9,64*,0,-7
CCOc1ccc(C2NC(=O)NC(C)=C2C(=O)OC)cc1C (stereo not drawn),0.24,0.4,-10,.,4,1
Cc1ccc(SCC(=O)NCCSC(C)(C)C)cc1,0.013,0.6,7,.,4,6
COc1ccc(N(CC(=O)NN=C2CCCCCCC2)S(=O)(=O)c2ccccc2)cc1,0.1,-0.68,-9,.,4,5
Cc1ccc(CNC(=O)CCNC(=O)c2ccco2)cc1,0.42,-0.56,-2,.,12,7
CCOC(=O)c1cccc(NC2c3ccccc3C(=O)N2Cc2ccco2)c1 (stereo not drawn),-6.6*,.,-6,31,9,-8
Cc1[nH]c2ccccc2c1NC(=O)CN1CCN(c2cccc(C(F)(F)F)c2)CC1,-8.2*,-0.29,5,75*,28,6
CC1=[N+]([O-])C(C)(C)CC(C)(C)c2ccccc21,0.015,1,5,-23,30*,4
COc1cc(C2NC(C(=O)O)CS2)ccc1OCc1ccccc1C#N (stereo not drawn),0.16,.,-8,-12,9,8
CC(C)(C)C(=O)Cn1c(=N)n(Cc2ccccc2)c2ccccc21,-4.1,0.09,1,100*,48*,1
